Results reported in paper PMC5632530 (Cell, 2017).

Columns and labels:
PTGR2 [1] = molecular target: T1, PTGR2 (Homo sapiens, UniProt Q8N8N7); assay: In vitro LCMS-based activity assay for PTGR2; type: biochemical
PTGR2 [2] = molecular target: T1, PTGR2; type: binding
In short: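 HEK293T cells were transiently transfected with C-terminally FLAG-tagged human PTGR2 (pRK5, PEI). Cells at ~90% confluence were washed and treated in serum-free medium with probe plus competitor or DMSO for 30 min at 37°C, then irradiated at 365 nm for 10 min. Lysates (1 mg/mL) were clicked to TAMRA azide (25 μM) and fluorescence was read on gel. Curves: mean ± SD (n = 3 or 4), four-parameter fit.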

endogenous PTGR2 = endogenous PTGR2 (Homo sapiens, UniProt Q8N8N7); type: binding
In short: (§1)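 SILAC-labeled HEK293T cells were used: heavy cells received FFF probe plus competitor and light cells received probe plus DMSO, in serum-free medium for 30 min at 37°C, followed by 365 nm UV for 10 min. Lysates (1.5 mg/mL) were mixed 1:1, clicked to biotin-azide, streptavidin-enriched, trypsin-digested and analysed by LC-MS. Ratios were averaged from ≥2 biological replicates.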

ZADH2 = molecular target: T2, ZADH2 (Homo sapiens, UniProt Q8N4Q0); assay: MS-based competitive profiling with FFF 8: cross-reactivity with ZADH2; type: binding; conditions: competition of FFF 8 labeling
T2 sequence (Q8N4Q0 1-377): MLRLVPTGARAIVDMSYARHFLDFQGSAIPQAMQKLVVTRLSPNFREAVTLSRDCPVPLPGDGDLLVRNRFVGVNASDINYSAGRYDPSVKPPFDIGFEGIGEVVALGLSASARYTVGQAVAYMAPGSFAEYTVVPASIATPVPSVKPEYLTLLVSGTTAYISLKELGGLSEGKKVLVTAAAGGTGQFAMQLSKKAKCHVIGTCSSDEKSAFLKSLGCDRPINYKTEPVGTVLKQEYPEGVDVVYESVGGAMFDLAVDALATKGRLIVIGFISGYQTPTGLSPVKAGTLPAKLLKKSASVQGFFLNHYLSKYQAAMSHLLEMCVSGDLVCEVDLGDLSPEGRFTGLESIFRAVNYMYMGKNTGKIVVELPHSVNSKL
In short: as §1

PTGR2 [3] = molecular target: T1, PTGR2; type: cell-based; conditions: cells recombinantly expressing PTGR2
In short: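 HEK293T cells were co-transfected (PEI) with a UAS-luciferase reporter, GAL4-DBD or GAL4-DBD::PPARγ-LBD, and full-length PTGR2 as indicated. After 24 hr they were treated with DMSO, 15-keto-PGE2 (20 μM), test compounds, or rosiglitazone (2 μM) control. After 16 hr cells were lysed and luciferase activity was measured.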

PPARγ = molecular target: T3, PPARγ (Homo sapiens, UniProt P37231); assay: PPARγ luciferase reporter assay, direct modulation of PPARγ; type: cell-based
T3 sequence (P37231 238-503 limits assumed): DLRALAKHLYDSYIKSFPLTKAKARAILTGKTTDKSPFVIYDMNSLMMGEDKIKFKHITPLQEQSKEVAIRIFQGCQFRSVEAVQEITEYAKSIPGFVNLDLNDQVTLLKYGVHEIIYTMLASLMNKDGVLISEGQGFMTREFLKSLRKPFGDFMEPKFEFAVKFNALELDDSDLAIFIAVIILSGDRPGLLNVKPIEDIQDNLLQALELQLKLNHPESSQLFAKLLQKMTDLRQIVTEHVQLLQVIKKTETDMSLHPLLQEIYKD

PTGR2 [4] = molecular target: T1, PTGR2; assay: cell-based
[5] = system: 3T3-L1 mouse preadipocytes; assay: Adipocyte phenotypic screen: lipid accumulation by Nile Red; type: cell-based; conditions: for adipogenic activity in adipogenesis-related assays, in words: compounds 10 μM, 3T3-L1; for effect of co-treatment on the pro-adipogenic effects of 25: 10 μM with 25 (10 μM), Nile Red staining or adipogenic gene expression
In short: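 3T3-L1 preadipocytes were induced two days post-confluence with dexamethasone (1 μM), IBMX (0.5 mM) and insulin (1 μg/ml), plus DMSO (0.1%), test compound (10 μM), test compound with probe, or rosiglitazone (2 μM). They were stained with Nile Red and Hoechst at day 7 of differentiation, imaged, and harvested for RNA. Mean ± SD, n = 3.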

non-adipocyte cell lines = assay: Lipid accumulation in non-adipocyte cell lines; type: cell-based
PGRMC2 = molecular target: T4, PGRMC2 (Mus musculus, UniProt Q80UU9); assay: Quantitative proteomic; type: binding
T4 sequence (Q80UU9 1-217): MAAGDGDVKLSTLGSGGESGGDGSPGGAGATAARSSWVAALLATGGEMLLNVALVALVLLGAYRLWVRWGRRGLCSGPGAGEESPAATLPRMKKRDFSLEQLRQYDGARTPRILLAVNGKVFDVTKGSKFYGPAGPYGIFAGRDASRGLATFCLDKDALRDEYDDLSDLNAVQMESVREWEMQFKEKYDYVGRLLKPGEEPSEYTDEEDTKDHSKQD

PGRMC1 = PGRMC1 (Mus musculus, UniProt O55022); assay: Quantitative proteomic; type: binding; conditions: 10 μM
human PGRMC2 [6] = molecular target: T5, human PGRMC2 (Homo sapiens, UniProt O15173); type: binding; conditions: HEK293T cells
T5 sequence (O15173 1-223): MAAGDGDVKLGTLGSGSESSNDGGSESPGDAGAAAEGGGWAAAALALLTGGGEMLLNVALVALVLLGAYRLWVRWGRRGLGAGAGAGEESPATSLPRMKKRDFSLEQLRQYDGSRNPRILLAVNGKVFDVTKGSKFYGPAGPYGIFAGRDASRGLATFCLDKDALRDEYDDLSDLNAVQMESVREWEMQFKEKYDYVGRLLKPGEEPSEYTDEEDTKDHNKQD
In short: (§2)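 HEK293T cells were transfected with human PGRMC2 and lysed 48 hr later. Lysates (1 mg/mL) were incubated with probe and competitor or DMSO for 30 min at room temperature, UV-irradiated, clicked to TAMRA azide, and analysed by in-gel fluorescence. Blockade curves: mean ± SD (n = 3 or 4), four-parameter non-linear fit.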

cathepsin B (CTSB) = cathepsin B (CTSB) (Homo sapiens, UniProt P07858); assay: Competition of FFF 9 labeling of the active-site proximal peptide of CTSB; type: binding
In short: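 Cells were treated with probe (200–250 μM) with or without competitor in serum-free DMEM, UV-crosslinked, and lysed. Probe-labeled proteins were clicked to light or heavy biotin-TEV-azide (100 μM final) with CuSO4, TBTA and TCEP. Samples were combined, streptavidin-enriched, trypsin-digested on bead and released by TEV cleavage (50 mM Tris pH 8, 0.5 mM EDTA, 1 mM DTT). Probe-modified peptides were quantified by LC-MS.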

human PGRMC2 [7] = molecular target: T5, human PGRMC2; assay: In vitro gel-based competition of FFF probe 25 labeling of PGRMC2; type: binding
In short: as §2

T1 sequence (Q8N8N7 whole entry): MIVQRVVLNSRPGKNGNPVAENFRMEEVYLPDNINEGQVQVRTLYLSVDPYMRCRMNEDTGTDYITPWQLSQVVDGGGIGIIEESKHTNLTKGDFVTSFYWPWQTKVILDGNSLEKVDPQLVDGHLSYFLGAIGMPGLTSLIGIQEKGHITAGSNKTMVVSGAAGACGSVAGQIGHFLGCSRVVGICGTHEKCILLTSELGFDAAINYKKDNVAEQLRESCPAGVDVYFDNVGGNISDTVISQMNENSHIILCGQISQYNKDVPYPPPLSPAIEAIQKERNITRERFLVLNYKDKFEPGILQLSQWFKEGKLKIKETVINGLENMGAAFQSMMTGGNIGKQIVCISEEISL
Sequence of endogenous PTGR2 (Q8N8N7 whole entry): as above
Sequence of PGRMC1 (O55022 whole entry): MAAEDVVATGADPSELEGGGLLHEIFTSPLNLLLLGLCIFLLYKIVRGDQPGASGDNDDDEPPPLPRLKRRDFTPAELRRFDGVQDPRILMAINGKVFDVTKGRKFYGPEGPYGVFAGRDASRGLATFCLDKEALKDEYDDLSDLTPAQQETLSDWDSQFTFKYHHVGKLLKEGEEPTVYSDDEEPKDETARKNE

COc1ccccc1N1CCN(C(=O)Cc2ccccc2)CC1 [Compound 22, 1-(4-(2-Methoxyphenyl)piperazin-1-yl)-2-phenylethan-1-one]
increase in potency relative to 20, 15-keto-PGE2 reductase activity (PTGR2 [1]): > 20 fold | increase in potency relative to 20, competition of 8-labeling (PTGR2 [2]): > 20 fold | inhibition of FFF 8 labeling of endogenous PTGR2 (endogenous PTGR2; 5 μM, HEK293T cells): complete inhibition | proteome-wide selectivity in blocking FFF 8 labeling, in words (endogenous PTGR2; HEK293T cells): excellent selectivity | inhibition at 0.5 µM (endogenous PTGR2; read-out: inhibition of FFF 8 labeling of endogenous PTGR2): ~80% | cross-reactivity with ZADH2, sequence-related homolog of PTGR2 (ZADH2): did not cross-react | rescue of 15-keto-PGE2-dependent PPARγ transcriptional activity (PTGR2 [3]): concentration-dependent rescue | direct modulation of PPARγ (PPARγ): neither 22 nor 23 directly modulated PPARγ | IC50 (PTGR2 [4]): ~700 nM

COc1ccccc1C1CCN(S(=O)(=O)Cc2ccccc2)CC1 [Compound 23, 1-(Benzylsulfonyl)-4-(2-methoxyphenyl)piperidine]
direct modulation of PPARγ (PPARγ): neither 22 nor 23 directly modulated PPARγ

C#CCCC1(CCC(=O)N[C@@H](CC(C)C)C(=O)Nc2ccc3ccccc3c2)N=N1 [Compound 25, (S)-2-(3-(3-(but-3-yn-1-yl)-3H-diazirin-3-yl)propanamido)-4-methyl-N-(naphthalen-2-yl)pentanamide]
lipid accumulation, in words ([5]; Nile Red): one of the highest levels of lipid accumulation | lipid accumulation in non-adipocyte cell lines (non-adipocyte cell lines): did not induce lipid accumulation | preferential enrichment of PGRMC2 by 25 over 26 (SILAC ratio) (PGRMC2; 10 μM each, 30 min): > 3 fold | enrichment of PGRMC1 by 25 over 26 (PGRMC1): not preferentially enriched | labeling of recombinant human PGRMC2 by FFF probe (human PGRMC2 [6]): strongly labeled

C#CCCC1(CCC(=O)N[C@@H](C)C(=O)Nc2cc(OC)c3ccccc3c2)N=N1 [Compound 26, (S)-3-(3-(but-3-yn-1-yl)-3H-diazirin-3-yl)-N-(1-((4-methoxynaphthalen-2-yl)amino)-1-oxopropan-2-yl)propanamide]
adipogenic activity in adipogenesis-related assays, in words [5]: much less adipogenic activity

CCCC(=O)N[C@@H](CC(C)C)C(=O)Nc1ccc2ccccc2c1 [Compound 27, (S)-2-butyramido-4-methyl-N-(naphthalen-2-yl)pentanamide]
adipogenic activity in adipogenesis-related assays, in words [5]: active | competition of 25 (10 μM) enrichment of PGRMC2 (SILAC ratio) (PGRMC2; 10× competitor): > 3 fold | blockade of 25 labeling of recombinant human PGRMC2 by competitor (human PGRMC2 [6]): blocked in a concentration-dependent manner

CCCC(=O)N[C@@H](C)C(=O)Nc1cc(OC)c2ccccc2c1 [Compound 28, (S)-N-(1-((4-methoxynaphthalen-2-yl)amino)-1-oxopropan-2-yl)butyramide]
adipogenic activity in adipogenesis-related assays, in words [5]: largely inactive

CCCC(=O)N[C@@H](CC(C)C)C(=O)N[C@H]1CCCc2ccccc21 [Compound 29, (S)-2-butyramido-4-methyl-N-((S)-1,2,3,4-tetrahydronaphthalen-1-yl)pentanamide]
adipogenic activity in adipogenesis-related assays, in words [5]: inactive controls

CCCC(=O)N[C@@H](CC(C)C)C(=O)NCCc1ccc2c(c1)OCO2 [Compound 30, (S)-N-(2-(benzo[d][1,3]dioxol-5-yl)ethyl)-2-butyramido-4-methylpentanamide]
adipogenic activity in adipogenesis-related assays, in words [5]: inactive controls

CC(C)(C)OC(=O)CN(Cc1ccc(Cl)cc1)Cc1ccc([N+](=O)[O-])s1 [GSK4112, reference compound]
effect of co-treatment on the pro-adipogenic effects of 25 [5]: had no effect

CCOC(=O)C1Cc2ccccc2CN1C(=O)c1ccc(SC)s1 (centres unmarked) [SR8278, reference compound]
effect of co-treatment on the pro-adipogenic effects of 25 [5]: blocked

CC(NC(=O)[C@H](Cc1ccccc1)NC(=O)OCc1ccccc1)C(=O)CF (some centres unmarked) [Z-FA-FMK]
blockade of probe 9 interaction with CTSB peptide (aa 315–332) (cathepsin B (CTSB)): blocked

C=CC1=C(C)c2cc3[nH]c(cc4nc(cc5[nH]c(cc1n2)c(C)c5CCC(=O)O)C(CCC(=O)O)=C4C)c(C)c3C=C [protoporphyrn IX]
IC50 (human PGRMC2 [7]): 130 nM
